Source: PubChem BioAssay (several laboratories)
Most compounds without a hit are left out; they make up all but 2.4% or so of the library.
MC4R ag barr – activates human MC4R beta-arrestin recruitment | P32245 | U2OS MC4R beta-arrestin complementation, luminescence; percent of melanotan II response, DMSO zero | activation, % at 8.9 µM | 0.98% of 360,000 active | AID 540308;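 active = activation above a per-plate cutoff, the mean activation of sample wells on that plate plus 3 SD, cut at about 8% in these data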
MC4R antagonist – human MC4R antagonism in cAMP assay. AID 540295. inhibition, % at 6.5 µM. MC4R-expressing cells, MTII-stimulated cAMP, LANCE TR-FRET. 0.48% of 360,000 active;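 active = inhibition above its plate's cutoff, the mean of tested wells on that plate plus 3 SD, cut at about 29% in these data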;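 note: 0% = Melanotan II alone and 100% = Melanotan II plus saturating MCL0020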
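System: U2OS-MC4R stable cell line; Technique: Eu-cAMP/anti-cAMP TR-FRET, emission 671 nm; Repeats: single well per compound; Also added: Melanotan II; Dosing: one concentration, 6.5 µM nominal; Schedule: 30-min compound, 1-h challenge, 1-h detection, room temperature.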
aDG glyco up – alpha-DG glycosylation activation; Pro5-aDG cells, alpha-DG glycosylation AlphaScreen (IIH6); 0% Pro5, 100% B10-LARGE cell signal; activation, % at 10 µM; 0.22% of 360,000 active; AID 624168;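 active = activation of at least 8% versus controls, or a plate z-score of at least 8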;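 note: Pro5 are CHO cells carrying HIG-tagged alpha-DG that lacks glycosylation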
H9c2 TAG inh – triacylglycerol accumulation inhibition; H9c2 cells, Nile Red lipid (TAG) fluorescence; cells loaded with 200 µM oleic acid; inhibition, % at 12.5 µM; 0.66% of 230,000 active; AID 651582;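 active = pattern-corrected inhibition of lipid staining of at least 50% with the nuclear-stain viability signal not falling by more than 50%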;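 note: 0% = DMSO wells and 100% = triacsin C control wells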
TbMetRS inhib – blocks T. brucei methionyl-tRNA synthetase activity. purified T. brucei MetRS, ATP depletion, Kinase-Glo luminescence. inhibition, % at 11.9 µM. 0.4% of 360,000 active;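 active = inhibition above a per-plate cutoff of the control wells' mean inhibition plus 3 SD, cut at about 5.5% in these data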;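 note: 0% = DMSO wells median and 100% = median of wells with control inhibitor compound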
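Material: T. brucei methionyl-tRNA synthetase, purified; reagent: substrates ATP, L-methionine and bulk Escherichia coli tRNA; dosing: 11.9 µM single point; timing: 15 min plus 2 h at 25 °C; detection: luminescence of leftover ATP; evaluation: % inhibition; control set: DMSO-only wells as low control; replicates: singlicate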
NTR1 agonist – NTR1 (human) agonism. NTR1-U2OS beta-arrestin-GFP spot imaging, agonist mode. activation, % at 20 µM. 0.17% of 330,000 active;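 active = activation at or above 40% of the spot to cytoplasm intensity ratio, with at least 20 cells analyzed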;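 note: 0% = DMSO without peptide and 100% = 100 nM NTR1 peptide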
Target sequence (P30989 whole entry, looked up): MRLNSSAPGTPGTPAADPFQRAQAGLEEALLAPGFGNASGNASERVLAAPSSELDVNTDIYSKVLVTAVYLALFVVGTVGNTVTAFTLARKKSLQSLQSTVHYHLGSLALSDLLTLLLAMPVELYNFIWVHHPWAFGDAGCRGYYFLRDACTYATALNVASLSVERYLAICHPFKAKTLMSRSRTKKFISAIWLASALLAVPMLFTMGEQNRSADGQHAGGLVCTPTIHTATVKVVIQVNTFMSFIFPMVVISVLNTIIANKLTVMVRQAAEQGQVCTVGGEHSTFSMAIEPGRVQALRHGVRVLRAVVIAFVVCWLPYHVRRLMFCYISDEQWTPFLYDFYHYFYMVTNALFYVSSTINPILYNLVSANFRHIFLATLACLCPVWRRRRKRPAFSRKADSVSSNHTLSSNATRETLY
MC4R barr ag – human MC4R beta-arrestin agonism confirmation; 31% of 2,400 active; U2OS MC4R beta-arrestin recruitment, luminescence; scaled DMSO 0%, Melanotan II 100%; activation, % at 8.9 µM; shares compounds with MC4R ag barr; AID 602192;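 active = mean activation across replicates above the hit cutoff set in the earlier primary screen, cut at about 8% in these data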
MOR-DOR barr ag – counter-screen for MC4R agonists: agonists of mu-delta opioid heterodimer | shares compounds with MC4R ag barr | U2OS PathHunter beta-arrestin, beta-gal luminescence; percent of deltorphin B response, DMSO zero | activation, % at 9.2 µM | 5.8% of 2,400 active | AID 602194;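 active = mean activation across replicates exceeds the hit threshold derived in the earlier primary screen, cut at about 18% in these data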;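 note: 100% = deltorphin B at 0.9 µM final and 0% = DMSO alone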
An asterisk follows results filed as active; / = no result shown.

SMILES	MC4R ag barr	MC4R antagonist	aDG glyco up	H9c2 TAG inh	TbMetRS inhib	NTR1 agonist	MC4R barr ag	MOR-DOR barr ag
COc1ccc(Cn2c(C)c(C)c(C#N)c2NC(=O)Nc2cccc(Cl)c2)cc1	21*	-7	0	6	0	-2	3	6
CCn1c2ccccc2c2cc(NC(=O)CSc3nnc(-c4ccc(OC)cc4)n3N)ccc21	21*	-1	-1	/	-1	11	12*	20*
COc1ccc(-c2csc(C3=C(O)CN(Cc4ccc(Cl)cc4)C3=N)n2)cc1OC	102*	6	0	/	0	7	21*	11
Cc1cccc(C(=O)Nc2ccc(O)c3c(=O)cc(-c4ccccc4Cl)oc23)c1	17*	7	1	/	0	2	0	3
O=C1CCCN1CCCNc1nc(NCc2ccccc2)nc2ccsc12	3	-1	1	-5	2	/	/	/
COc1cccc(-c2cc(NC=O)c3ncc(-c4cc(OC)c(OC)c(OC)c4)n3c2)c1	28*	-49	0	45	0	/	6	4
CN1OC[C@@H]2CN(C(=O)CCc3ccccc3)[C@H](c3ccc(N4CCCCC4)cc3)C[C@@H]21	/	/	0	/	-1	/	/	/
O=C(Nc1cccc(-c2nc3cccnc3s2)c1)c1cccnc1Cl	2	-1	0	9	-1	3	/	/
Clc1ccc(OCCn2ccnc2)c(Cl)c1	-1	3	0	/	-1	-1	/	/
Clc1ccccc1-c1cnc2sc(NCc3ccc4c(c3)OCO4)nn12	22*	-5	2	62	0	/	13*	9
CCCCNS(=O)(=O)c1ccc2nc(SCC(N)=O)[nH]c2c1	0	21	0	5	1	-1	/	/
Cc1ccc(NC(=O)C(=O)NCC2CCCO2)cc1 (configuration not stated)	-1	-1	0	/	0	-1	/	/
CCOC(=O)c1ccc(-c2ccc(N3C(c4cccc(OC)c4)=Cc4ccc(F)cc4C3CC(C)=O)cc2)cc1F (configuration not stated)	/	/	0	/	1	/	/	/
CO[C@H]1CN(C)C(=O)c2cc(NC(=O)c3cc(C)on3)ccc2OC[C@@H](C)N(C(=O)C2CC2)C[C@H]1C	/	/	0	/	0	/	/	/
OC(Cc1ccccc1)c1ncc(-c2ccc3ccccc3c2)[nH]1 (configuration not stated)	0	-3	0	-14	0	/	/	/
COc1nc(-c2ccccc2)ccc1-c1noc(-c2ccco2)n1	31*	2	0	-6	0	4	0	3
O=C(OCC(=O)N(Cc1ccccc1)Cc1ccccc1)c1cccc(O)c1	9.7*	3	0	2	0	2	1	7
Cc1cc(NC(=O)c2cncc(Br)c2)ccc1NC(=O)c1cc2ccccc2o1	10*	6	0	-5	0	7	17*	10
COc1ccc(OC)c(CN2C(=O)CN(S(C)(=O)=O)CC2(C)C(=O)NCc2ccccc2)c1 (configuration not stated)	/	/	0	/	0	/	/	/
CCCc1c(C(=O)Nc2ccc(C(F)(F)F)cc2)cnn1-c1ccccc1	10*	-3	1	-2	-1	0	-4	6
CN(C)C(=O)c1cccc(-c2cnc3c(NC=O)cc(-c4cccc(F)c4)cn23)c1	5	-16	0	33	0	/	/	/
Cc1ccc(Oc2nnc(-c3ccccc3)cc2C#N)cc1	27*	6	0	-1	0	5	5	9
COc1cccc(-c2cc(-c3cccnc3)nc(N)c2C#N)c1	1	-1	0	-5	0	4	/	/
O=S(=O)(Nc1ccc(-c2ccccc2)cc1)c1ccccc1	14*	5	0	-9	0	/	6	7
COc1ccc(NC(=O)c2ccc(-c3ccccc3C(F)(F)F)o2)cc1	10*	3	0	-12	0	0	2	5
SMILES	MC4R ag barr	MC4R antagonist	aDG glyco up	H9c2 TAG inh	TbMetRS inhib	NTR1 agonist	MC4R barr ag	MOR-DOR barr ag
Cc1cccnc1C(NC(=O)C1CCN(CCOc2ccc(Cl)cc2Cl)CC1)c1ccc(Cl)cc1 (configuration not stated)	34*	3	2	-7	0	/	17*	8
O=C([C@H]1O[C@@H](n2ccc(=O)[nH]c2=O)[C@H](O)[C@@H]1O)N1CCN(Cc2ccccn2)CC1	/	/	0	/	0	/	/	/
Cc1cc(C)c2sc(N(CCN(C)C)C(=O)c3c(F)cccc3F)nc2c1	0	8	0	-2	0	1	/	/
O=C(Nc1ccc(-c2nnc(-c3ccco3)o2)cc1)C(c1ccccc1)c1ccccc1	23*	13	0	/	-1	2	4	7
CC(c1nc2ccccc2n1Cc1ccccc1)n1c(-c2cnccn2)nc2ccccc21 (configuration not stated)	/	/	0	/	0	/	/	/
COc1ccc(NC(=O)c2cccc(N3C(=O)c4cccc([N+](=O)[O-])c4C3=O)c2)cc1	-4	14	0	15	0	0	/	/
O=C(CCCN1C(=O)/C(=C/c2cccs2)SC1=S)NNC(=O)c1ccccc1O	18*	-3	1	/	-1	3	2	4
CCOC(=O)C1C(C(=O)OCC)C2C(=O)C3C(C(=O)OCC)C(C(=O)OCC)C3C(=O)C12 (configuration not stated)	0	21	0	-1	0	/	/	/
CC(C)C[C@H]1CN(CCCC[C@@H]2CNC(=O)C(=O)N2Cc2ccccc2)C(=O)C(=O)N1CCC1CCCCC1	/	/	0	/	0	/	/	/
Cc1ccc2nc(NC(=O)CCNS(=O)(=O)c3ccc(Br)s3)sc2c1	14*	4	0	/	0	0	7	7
Oc1ccccc1-c1nc(NCc2ccco2)c2ccccc2n1	13*	-5	0	/	-2	10	6	3
Brc1cnc2nc(SC/C=C/c3ccccc3)[nH]c2c1	0	3	0	-8	-1	1	/	/
COc1cccc(-c2cnc3c(NC=O)cc(-c4ccc(O)c(OC)c4)cn23)c1	30*	-5	0	4	0	/	30*	4
